Published values gathered from unrelated publications.
Observed: cell growth or viability

SMILES | cell line | test | conditions | IC50 [µM]
O=C(Nc1ccc(Cl)cc1)Nc1cccc(-c2cn(Cc3ccc(Cl)cc3)nn2)c1 | Huh-7 | CCK-8 | 72 h | 13
O=[N+]([O-])c1cc(I)c(O)c(C=NNc2ccccc2)c1 | HEK-293T | MTT | 24 h | 17
O=C(Nc1ccc(Cl)cc1)Nc1cccc(-c2cn(Cc3cccc(Cl)c3)nn2)c1 | Huh-7 | CCK-8 | 72 h | 15.1
COc1ccc(NC(=O)Nc2ccc(-c3cn(Cc4ccc(C)cc4)nn3)cc2)cc1 | Huh-7 | CCK-8 | 72 h | > 50
COc1cccc2c1C(=O)c1c(O)c3c(c(O)c1C2=O)C[C@@](O)(C(=O)CO)C[C@@H]3O[C@H]1C[C@H](N)[C@H](O)[C@H](C)O1 | Ramos |  | 96 h | 0.0117
Cc1cnc(CNC(=O)c2c(=O)c3ccc(N4CCCN(C)CC4)nc3n3c2sc2ccccc23)cn1 | THLE3 | imaging | 72 h | 2.49
COc1ccc(NC(=O)NCc2cn(Cc3ccc(Br)cc3)nn2)cc1 | Huh-7 | CCK-8 | 72 h | > 50
c1ccc(-c2noc(-c3nn(Cc4ccc5ccccc5c4)c4ccccc34)n2)cc1 | HepG2 |  | 48 h | 115
O=[N+]([O-])c1cc(Br)c(O)c(C=NNc2ccccc2)c1 | HEK-293T | MTT | 24 h | 23
COc1cccc2c1C(=O)c1c(O)c3c(c(O)c1C2=O)C[C@@](O)(C(=O)CO)C[C@@H]3O[C@H]1C[C@H](N)[C@H](O)[C@H](C)O1 | Huh-7 | ATP luminescence | 72 h | 0.6
COc1ccc(NC(=O)Nc2ccc(-c3cn(Cc4ccc(Br)cc4)nn3)cc2)cc1 | Huh-7 | CCK-8 | 72 h | > 50
O=[N+]([O-])c1cc(I)c(O)c(C=NNc2ccc(Cl)cc2)c1 | HEK-293T | MTT | 24 h | 12.3
COc1ccc(NC(=O)Nc2cccc(-c3cn(Cc4ccc(Br)cc4)nn3)c2)cc1 | Huh-7 | CCK-8 | 72 h | 15.9
O=[N+]([O-])c1cc(Br)c(O)c(C=NNc2ccc(Br)cc2)c1 | HEK-293T | MTT | 24 h | 12.3
COc1ccc(NC(=O)Nc2cccc(-c3cn(Cc4ccccc4C)nn3)c2)cc1 | Huh-7 | CCK-8 | 72 h | 10.8
Cc1nc(Nc2ncc(C(=O)Nc3c(C)cccc3Cl)s2)cc(N2CC[C@H](O)C2)n1 | Ramos | ATP luminescence | 72 h | > 10
